Assay [1] addresses T1, Sulfonylurea receptor 2, Kir6.2 (Homo sapiens, UniProt O60706+Q14654). Briefly: Activity against pig bladder KATP channel opening assessed as ability to relax field-stimulated pig detrusor. In kind it is functional, Sus scrofa. The following applies: target entry is the homologue from another species.
Assay [2] concerns the target T2, Sulfonylurea receptor 2, Kir6.2 (Homo sapiens) (UniProt Q14654+O60706). The experiment in a line: Activity against pig bladder KATP channel opening assessed as ability to relax field-stimulated pig detrusor relative to P1075. In kind it is functional. The following applies: Sus scrofa; target entry is the homologue from another species.
The target of assay [3] is T1, Sulfonylurea receptor 2, Kir6.2. The experiment in a line: Ability to open human urinary bladder Kir6.2 channel containing SUR2B in Ltk cells by FLIPR assay. The format is functional, cell-based. The essentials:
(§1)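 Ltk- cells stably transfected with the Kir6.2/SUR2B exon 17- splice variant. Membrane potential was followed with DiBAC dye in a 96-well cell-based kinetic fluorescence (FLIPR) assay. The highest concentration tested was 10 µM. Each compound's maximal fluorescence response was expressed as % of the response to the reference opener.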

Assay [4] concerns the target T2, Sulfonylurea receptor 2, Kir6.2 (Homo sapiens). Briefly: Ability to open human urinary bladder Kir6.2 containing SUR2B in Ltk cells by FLIPR assay relative to P1075. The format is functional, cell-based. The essentials: as §1

The structures appear in SMILES notation. pEC50: −log10 of the molar value.

T1 sequence (Q14654 whole entry): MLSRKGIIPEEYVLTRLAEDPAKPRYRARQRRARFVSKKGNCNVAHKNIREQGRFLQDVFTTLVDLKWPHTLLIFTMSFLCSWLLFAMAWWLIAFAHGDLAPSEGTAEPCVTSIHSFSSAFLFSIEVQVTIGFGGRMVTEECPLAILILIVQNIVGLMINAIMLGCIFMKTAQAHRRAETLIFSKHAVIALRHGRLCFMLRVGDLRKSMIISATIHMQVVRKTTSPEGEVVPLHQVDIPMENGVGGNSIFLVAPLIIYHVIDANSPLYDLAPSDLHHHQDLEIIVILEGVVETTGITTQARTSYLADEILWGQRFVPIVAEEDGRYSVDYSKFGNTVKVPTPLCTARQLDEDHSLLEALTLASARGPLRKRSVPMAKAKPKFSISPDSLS
T1 sequence (O60706 whole entry): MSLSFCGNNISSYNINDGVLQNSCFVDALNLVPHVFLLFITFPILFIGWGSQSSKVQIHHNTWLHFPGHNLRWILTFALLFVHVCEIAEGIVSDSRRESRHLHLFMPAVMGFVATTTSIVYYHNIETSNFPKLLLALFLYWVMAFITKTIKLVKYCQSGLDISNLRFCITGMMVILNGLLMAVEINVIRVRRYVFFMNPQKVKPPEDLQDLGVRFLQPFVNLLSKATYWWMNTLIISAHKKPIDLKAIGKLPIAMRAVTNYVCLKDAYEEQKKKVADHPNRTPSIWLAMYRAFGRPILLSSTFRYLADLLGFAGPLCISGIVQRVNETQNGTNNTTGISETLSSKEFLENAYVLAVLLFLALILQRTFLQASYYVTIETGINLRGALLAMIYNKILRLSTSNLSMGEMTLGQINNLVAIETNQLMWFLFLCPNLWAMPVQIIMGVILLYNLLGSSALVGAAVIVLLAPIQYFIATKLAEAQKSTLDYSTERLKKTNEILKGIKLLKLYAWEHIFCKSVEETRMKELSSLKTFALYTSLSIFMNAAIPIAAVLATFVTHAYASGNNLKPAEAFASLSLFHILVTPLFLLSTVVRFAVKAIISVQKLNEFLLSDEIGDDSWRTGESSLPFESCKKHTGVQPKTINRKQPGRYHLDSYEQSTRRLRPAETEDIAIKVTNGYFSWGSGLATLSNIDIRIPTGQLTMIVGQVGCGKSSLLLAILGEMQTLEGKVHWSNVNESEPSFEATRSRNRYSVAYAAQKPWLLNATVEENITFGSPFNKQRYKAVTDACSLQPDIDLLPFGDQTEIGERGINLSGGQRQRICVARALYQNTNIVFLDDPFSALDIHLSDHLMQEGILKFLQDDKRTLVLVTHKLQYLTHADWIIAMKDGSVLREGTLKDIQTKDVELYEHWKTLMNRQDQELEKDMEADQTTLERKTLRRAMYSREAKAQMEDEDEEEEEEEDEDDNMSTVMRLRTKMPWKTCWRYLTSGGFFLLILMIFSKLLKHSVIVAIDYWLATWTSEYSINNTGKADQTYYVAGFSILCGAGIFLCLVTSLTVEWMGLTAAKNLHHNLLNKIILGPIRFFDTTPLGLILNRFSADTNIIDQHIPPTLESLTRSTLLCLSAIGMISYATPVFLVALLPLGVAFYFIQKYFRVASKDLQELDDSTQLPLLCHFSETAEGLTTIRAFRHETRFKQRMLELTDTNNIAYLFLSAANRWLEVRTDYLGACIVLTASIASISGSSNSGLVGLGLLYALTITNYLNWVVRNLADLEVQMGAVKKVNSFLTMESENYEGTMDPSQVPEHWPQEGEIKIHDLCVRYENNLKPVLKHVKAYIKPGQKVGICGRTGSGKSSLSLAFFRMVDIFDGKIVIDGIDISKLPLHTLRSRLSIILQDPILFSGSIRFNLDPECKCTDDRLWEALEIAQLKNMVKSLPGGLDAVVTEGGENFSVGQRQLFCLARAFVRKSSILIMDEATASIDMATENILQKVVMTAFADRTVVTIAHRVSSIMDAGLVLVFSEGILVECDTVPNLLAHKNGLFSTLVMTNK

Take `CC[C@H]1OC(O)=C2C1=NC1=C(C(=O)CSC1)[C@H]2c1ccc(F)c(Br)c1` [listing 1 of 2 here]: the pEC50 (in general, −log10 of the EC50, conventionally taken in molar units) in assay [1] is 6.02. For `CC[C@H]1OC(O)=C2C1=NC1=C(C(=O)CSC1)[C@H]2c1ccc(F)c(Br)c1` [listing 2 of 2 here], the Efficacy in assay [2] is 38%.

Turning to `CCC[C@H]1OC(O)=C2C1=NC1=C(C(=O)COC1)[C@H]2c1ccc(F)c(Br)c1` (racemic), the pEC50 was 6.10 in assay [1] and 6.81 in assay [3]. On the same counts, the results for `CC[C@H]1OC(O)=C2C1=NC1=C(C(=O)COC1)[C@H]2c1ccc(F)c(Br)c1` (racemic) are 6.31 and 7.02.

In assay [3], `CC[C@H]1OC(O)=C2C1=NC1=C(C(=O)OCC1)[C@H]2c1ccc(F)c(Br)c1` (relative stereo) showed a pEC50 of 5.30. The compound also gave an Efficacy in assay [4] of 54%. With `CC[C@@H]1OC(O)=C2C1=NC1=C(C(=O)CSC1)[C@H]2c1ccc(F)c(Br)c1` (relative stereo), in assay [3], the pEC50 was 6.81. For the same compound, in assay [4], the Efficacy was 74%. In turn, `CC[C@@H]1OC(O)=C2C1=NC1=C(C(=O)OC1)[C@H]2c1ccc(F)c(Br)c1` (relative stereo) had a pEC50 in assay [3] of 8.22. In addition, in assay [4], the Efficacy amounted to 94%.

As for `C[C@@H]1OC(=O)C2=C1NC1=C([C@H]2c2ccc(F)c(Br)c2)S(=O)(=O)CC1` (relative stereo), in assay [3], the pEC50 was 6.87. This compound showed an Efficacy in assay [4] of 93%. Take `CC[C@H]1OC(O)=C2C1=NC1=C(C(=O)CSC1)[C@H]2c1ccc(F)c(Br)c1` (relative stereo): the negative-log EC50 (pEC50) in assay [1] is 6.05; in assay [3] it was 6.99. In assay [3], `CC[C@H]1OC(O)=C2C1=NC1=C(C(=O)CCC1)[C@H]2c1ccc(F)c(Br)c1` (relative stereo) gave a pEC50 of 6.60. Further, the Efficacy in assay [4] came out at 83%. The corresponding values for `CC[C@@H]1OC(O)=C2C1=NC1=C(C(=O)CCC1)[C@H]2c1ccc(F)c(Br)c1` (relative stereo) are 7.25 and 87%. In the case of `CC[C@H]1OC(O)=C2C1=NC1=C(C(=O)OC1)[C@H]2c1ccc(F)c(Br)c1` (relative stereo), the pEC50 in assay [3] was 7.14. In assay [4], this compound returned an Efficacy of 74%. For the compound `CC[C@@H]1OCC2=C(C1=O)[C@@H](c1ccc(F)c(Br)c1)C1=C(O)OCC1=N2` (stereo in doubt; 10a) [listing 1 of 2 here], the pEC50 in assay [1] was 5.57; in assay [3] it was 6.11. On to `CC[C@@H]1OCC2=C(C1=O)[C@@H](c1ccc(F)c(Br)c1)C1=C(O)OCC1=N2` (stereo in doubt; 10a) [listing 2 of 2 here], for which the Efficacy in assay [2] was found to be 86%; in assay [4] it was 83%. As for `CC[C@@H]1OCC2=C(C1=O)[C@@H](c1ccc(F)c(Br)c1)C1=C(O)OCC1=N2` (stereo in doubt; 10b) [listing 1 of 2 here], the pEC50 is 6.05 in assay [1] and 5.86 in assay [3]. As to `CC[C@@H]1OCC2=C(C1=O)[C@@H](c1ccc(F)c(Br)c1)C1=C(O)OCC1=N2` (stereo in doubt; 10b) [listing 2 of 2 here], the figures for the Efficacy in assay [2] and in assay [4] were 95% and 46%, respectively. Regarding `C[C@@H]1OC(O)=C2C1=NC1=C(C(=O)COC1)[C@H]2c1ccc(F)c(Br)c1` (stereo in doubt; 17a) [listing 1 of 2 here], the pEC50 was 7.45 in assay [1] and 9.04 in assay [3]. Turning to `C[C@@H]1OC(O)=C2C1=NC1=C(C(=O)COC1)[C@H]2c1ccc(F)c(Br)c1` (stereo in doubt; 17a) [listing 2 of 2 here], the figures for the Efficacy in assay [2] and in assay [4] were 97% and 105%, respectively. Consider `CC[C@H]1OC(O)=C2C1=NC1=C(C(=O)COC1)[C@H]2c1ccc(F)c(Br)c1` (stereo in doubt; 21a) [listing 1 of 2 here], for which the pEC50 in assay [1] is 5.53; in assay [3], 5.14. Regarding `CC[C@H]1OC(O)=C2C1=NC1=C(C(=O)COC1)[C@H]2c1ccc(F)c(Br)c1` (stereo in doubt; 21a) [listing 2 of 2 here], the Efficacy is 94% in assay [2] and 54% in assay [4]. For the compound `CC(C)C[C@H]1OC(O)=C2C1=NC1=C(C(=O)COC1)[C@H]2c1ccc(F)c(Br)c1` (stereo in doubt; 31b), the Efficacy in assay [2] amounted to 35%; in assay [4], 59%. The corresponding values for `CCC[C@H]1OC(O)=C2C1=NC1=C(C(=O)COC1)[C@H]2c1ccc(F)c(I)c1` (stereo in doubt; 41b) are 86% and 94%.

The values are drawn from ChEMBL document CHEMBL1137338, “Effects of substitution on 9-(3-bromo-4-fluorophenyl)-5,9-dihydro-3H,4H-2,6-dioxa-4- azacyclopenta[b]naphthalene-1,8-dione, a dihydropyridine ATP-sensitive potassium channel opener” (J Med Chem, 2006).
